In ChEMBL document CHEMBL3734738, “A structure-activity relationship of non-peptide macrocyclic histone deacetylase inhibitors and their anti-proliferative and anti-inflammatory activities” (Bioorg Med Chem, 2015):
Active and inactive are the calls of the source. The rule behind the calls is not given here.

How the values were obtained:
[1] = biological target: T1, Protein deacetylase HDAC6 (Homo sapiens, UniProt Q9UBN7); assay: Inhibition of recombinant HDAC6 (unknown origin) expressed in Escherichia coli BL21(DE3) after 60 mins using trichostatin A by label-free mass spectrometry-based SAMDI assay
T1 sequence (Q9UBN7 whole entry): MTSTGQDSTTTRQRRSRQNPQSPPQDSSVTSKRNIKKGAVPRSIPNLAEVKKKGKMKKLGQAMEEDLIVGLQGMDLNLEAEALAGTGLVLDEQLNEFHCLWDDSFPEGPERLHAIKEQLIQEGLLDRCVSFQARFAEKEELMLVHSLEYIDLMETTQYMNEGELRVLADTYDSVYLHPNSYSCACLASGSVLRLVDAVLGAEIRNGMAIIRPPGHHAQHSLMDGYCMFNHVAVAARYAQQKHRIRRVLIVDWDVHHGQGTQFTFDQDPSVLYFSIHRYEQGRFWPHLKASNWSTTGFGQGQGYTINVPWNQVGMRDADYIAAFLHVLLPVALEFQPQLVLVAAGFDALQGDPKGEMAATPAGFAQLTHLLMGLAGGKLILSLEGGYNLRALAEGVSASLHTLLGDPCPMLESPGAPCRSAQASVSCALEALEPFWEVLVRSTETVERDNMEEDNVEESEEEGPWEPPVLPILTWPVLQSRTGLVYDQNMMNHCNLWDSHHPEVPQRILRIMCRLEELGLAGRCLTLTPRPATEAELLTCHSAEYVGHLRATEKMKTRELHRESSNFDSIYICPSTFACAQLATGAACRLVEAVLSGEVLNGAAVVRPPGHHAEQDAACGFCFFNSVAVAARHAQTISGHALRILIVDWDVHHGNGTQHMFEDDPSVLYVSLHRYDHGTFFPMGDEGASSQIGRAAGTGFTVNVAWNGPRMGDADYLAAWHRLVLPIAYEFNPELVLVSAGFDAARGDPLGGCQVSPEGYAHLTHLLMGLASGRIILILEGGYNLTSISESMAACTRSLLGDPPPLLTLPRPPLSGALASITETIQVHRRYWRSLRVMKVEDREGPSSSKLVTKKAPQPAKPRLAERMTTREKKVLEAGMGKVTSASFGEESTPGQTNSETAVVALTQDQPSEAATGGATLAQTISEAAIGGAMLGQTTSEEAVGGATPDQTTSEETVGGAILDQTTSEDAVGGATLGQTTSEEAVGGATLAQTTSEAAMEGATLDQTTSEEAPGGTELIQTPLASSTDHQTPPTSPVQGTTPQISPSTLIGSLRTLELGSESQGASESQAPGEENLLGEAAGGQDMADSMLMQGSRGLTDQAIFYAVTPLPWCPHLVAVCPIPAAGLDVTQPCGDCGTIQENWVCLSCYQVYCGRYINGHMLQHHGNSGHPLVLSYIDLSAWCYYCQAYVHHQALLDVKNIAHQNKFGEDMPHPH

[2] = biological target: T2, Histone deacetylase 8 (Homo sapiens, UniProt Q9BY41); assay: Inhibition of recombinant HDAC8 (unknown origin) expressed in Escherichia coli BL21(DE3) after 60 mins using trichostatin A by label-free mass spectrometry-based SAMDI assay
T2 sequence (Q9BY41 whole entry): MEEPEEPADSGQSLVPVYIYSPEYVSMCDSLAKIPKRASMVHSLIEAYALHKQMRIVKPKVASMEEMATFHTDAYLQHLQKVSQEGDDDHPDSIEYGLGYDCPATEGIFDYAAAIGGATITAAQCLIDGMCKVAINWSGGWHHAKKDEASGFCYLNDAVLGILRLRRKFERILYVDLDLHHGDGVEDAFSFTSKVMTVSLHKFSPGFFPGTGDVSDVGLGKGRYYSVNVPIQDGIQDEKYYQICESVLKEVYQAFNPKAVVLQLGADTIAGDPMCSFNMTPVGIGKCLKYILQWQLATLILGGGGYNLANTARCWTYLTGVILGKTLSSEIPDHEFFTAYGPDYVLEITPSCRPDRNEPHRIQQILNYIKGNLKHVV

[3] = tested on: Vero; assay: Cytotoxicity against African green monkey Vero cells after 72 hrs by MTS assay; type: cell-based; conditions: Chlorocebus sabaeus
In short: (§1)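 Cells kept in DMEM with 10% FBS and 1% penicillin-streptomycin, seeded in 96-well plates for 24 h, then exposed to a range of drug concentrations for 72 h at 0.1% DMSO; viability read by MTS assay per manufacturer's protocol.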

[4] = Inhibition of NTHi-induced NF-kappaB activation in human BEAS-2B cells treated 1 hr before NTHi stimulation measured after 5 hrs by luciferase assay; type: cell-based; conditions: Homo sapiens, BEAS-2B; read-out: IC50
[5] = tested on: A549; assay: Cytotoxicity against human A549 cells after 72 hrs by MTS assay; type: functional, cell-based; conditions: Homo sapiens, A549, 72 h; read-out: IC50; in short: as §1
[6] = species on record: Homo sapiens; conditions: at 1 µM
[7] = biological target: Histone deacetylase 1 (Homo sapiens, UniProt Q13547); assay: Inhibition of recombinant HDAC1 (unknown origin) expressed in Escherichia coli BL21(DE3) after 60 mins using trichostatin A by label-free mass spectrometry-based SAMDI assay
[8] = tested on: BEAS-2B; assay: Antiinflammatory activity in human BEAS2B cells assessed as inhibition of NTHi-induced IL-1beta mRNA expression at 1 uM treated 2 hrs before NTHi stimulation measured after 1.5 hrs by Q-PCR analysis; type: functional, cell-based
In short: (§2)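 BEAS-2B cells pretreated 2 h with inhibitor at 1 μM, then stimulated 1.5 h with NTHi; PBS-treated cells as unstimulated control. Total RNA isolated with TRIzol, reverse transcribed, and TNF-α, IL-1α, IL-1β mRNA quantified by SYBR Green real-time PCR with 500 nM primers, reactions in triplicate; mean of n=3, representative of three independent experiments.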

[9] = tested on: BEAS-2B; assay: Antiinflammatory activity in human BEAS2B cells assessed as inhibition of NTHi-induced TNFalpha mRNA expression at 1 uM treated 2 hrs before NTHi stimulation measured after 1.5 hrs by Q-PCR analysis; type: functional, cell-based; in short: as §2
[10] = tested on: MCF7; assay: Cytotoxicity against human MCF7 cells after 72 hrs by MTS assay; type: functional, cell-based; conditions: Homo sapiens, MCF7, 72 h; read-out: IC50; in short: as §1
[11] = tested on: BEAS-2B; assay: Antiinflammatory activity in human BEAS2B cells assessed as inhibition of NTHi-induced IL-1alpha mRNA expression at 1 uM treated 2 hrs before NTHi stimulation measured after 1.5 hrs by Q-PCR analysis; type: functional, cell-based; in short: as §2

Sequence of Histone deacetylase 1 (Q13547 whole entry): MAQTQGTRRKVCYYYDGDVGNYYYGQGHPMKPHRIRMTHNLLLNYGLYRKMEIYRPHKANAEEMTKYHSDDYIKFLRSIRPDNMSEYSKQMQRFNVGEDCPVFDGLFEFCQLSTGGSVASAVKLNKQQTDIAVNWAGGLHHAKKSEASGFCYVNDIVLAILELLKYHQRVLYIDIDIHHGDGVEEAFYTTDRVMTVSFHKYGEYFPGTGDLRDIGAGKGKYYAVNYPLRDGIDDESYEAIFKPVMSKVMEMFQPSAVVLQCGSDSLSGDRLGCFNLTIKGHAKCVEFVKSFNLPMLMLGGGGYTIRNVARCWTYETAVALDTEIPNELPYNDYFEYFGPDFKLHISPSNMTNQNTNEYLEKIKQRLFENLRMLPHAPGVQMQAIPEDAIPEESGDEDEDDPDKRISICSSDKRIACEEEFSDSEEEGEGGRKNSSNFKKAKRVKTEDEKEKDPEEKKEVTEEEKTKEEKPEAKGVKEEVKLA

SMILES	IC50 [1] [nM]	IC50 [2] [nM]	IC50 [3] [nM]	IC50 [4] [nM]	IC50 [5] [nM]	Imax [6] [%]	IC50 [7] [nM]	inhibition [8]	inhibition [9]	IC50 [10] [nM]	inhibition [11]
CC[C@H]1OC(=O)[C@@H](C)[C@H](O[C@H]2C[C@@](C)(OC)[C@](O)(CN(C)C)[C@H](C)O2)[C@H](C)[C@H](O[C@H]2O[C@@H](C)C[C@@H](N(C)Cc3ccc(-c4cn(CCCCCCC(=O)NO)nn4)cc3)[C@@H]2O)[C@@](C)(O)C[C@H](C)CN(C)[C@@H](C)[C@H](O)[C@@]1(C)O	18.9	749	5730	575	6800	43.4	79.5				
CC[C@H]1OC(=O)[C@H](C)C(=O)[C@H](C)[C@@H](O[C@@H]2O[C@H](C)C[C@H](N(C)Cc3ccc(-c4cn(CCCCCCC(=O)NO)nn4)cc3)[C@H]2O)[C@@](C)(OC)C[C@@H](C)C2=NCCN3C(=O)O[C@@]1(C)[C@H]3[C@H]2C	6.99	1500		47.2	2190	35.3	20.8	Active	Active	1980	Active
CC[C@@H]1OC(=O)[C@H](C)[C@@H](O[C@@H]2C[C@](C)(OC)[C@H](O)[C@@H](C)O2)[C@@H](C)[C@@H](O[C@@H]2O[C@H](C)C[C@H](N(C)Cc3cccc(-c4cn(CCCCCCC(=O)NO)nn4)c3)[C@H]2O)[C@](C)(O)C[C@@H](C)CN(C)[C@H](C)[C@@H](O)[C@]1(C)O	41	1440	8350	609	4090	43.3	101			2370	
CC[C@@H]1OC(=O)[C@@H](C)[C@H](O[C@H]2C[C@@](C)(OC)[C@](O)(CN(C)Cc3ccc(-c4cn(CCCCCCC(=O)NO)nn4)cc3)[C@H](C)O2)[C@H](C)[C@H](O[C@@H]2O[C@H](C)C[C@H](N(C)C)[C@H]2O)[C@@](C)(OC)C[C@H](C)C(=O)[C@@H](C)[C@@H](O)[C@@]1(C)O	2.85	1840	1550	197	990	35.6	23.9	Active	Active	690	Active
CC[C@@H]1OC(=O)[C@@H](C)[C@H](O[C@@H]2C[C@](C)(OC)[C@@](O)(CN(C)C)[C@@H](C)O2)[C@H](C)[C@H](O[C@@H]2O[C@H](C)C[C@H](N(C)Cc3ccc(-c4cn(CCCCCCC(=O)NO)nn4)cc3)[C@H]2O)[C@@](C)(OC)C[C@H](C)C(=O)[C@@H](C)[C@@H](O)[C@@]1(C)O	31.4	2210	2080	260	3580	33.4	33.3			1430	
